# Data from PubChem BioAssay.
# Calls of active or inactive are those of the source. Rule as the data show it, unless noted: active = inhibition above about 31%; inactive = the rest.
# What was measured:
# [1] = HUVEC growth inhibition – cell-based, human, primary screen (AID 575;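 active = viability at or below 30% in both replicate assays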;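 also: 100% = median of untreated cell wells with 0.1% DMSO on each plate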); details: HUVEC proliferation, CellTiter-Glo luminescence, 72 h; at 10 µM; stronger effect = lower value
# Procedure, shortened: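 System: primary human umbilical vein endothelial cells; Quantity: 1250 endothelial cells in each well; Buffer or medium: supplemented EBM, 2% fetal bovine serum; Doses: one dose, 10 µM final, 0.1% DMSO; Incubation: 72 h compound incubation; Technique: ATP-based CellTiter-Glo luminescent read; Evaluation: percent of median DMSO-control luminescence; Controls: vehicle and MePR control wells.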
# [2] = H69AR cell proliferation blockers – human, duplicate replicates, primary screen (AID 580;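 active = viability at or under a set limit in both replicates, limit being median viability minus 3 SD, cut at about 48% in these data, passing the limit was not always enough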;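 also: 100% = mean luminescence of untreated wells and 0% = no signal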); details: H69AR lung tumor cells viability, ATP luminescence, 72 h; at 10 µM; stronger effect = lower value
# [3] = MRP1 drug-resistance reversers in H69AR cells – cell-based, doxorubicin co-treatment, pilot screen (AID 601;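 active = viability loss from added drug above about 55%, and viability with drug at most 40%, in both replicates, limit read from the data, passing the limit was not always enough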); details: CellTiter-Glo, 72 h, at 10 µM; for differential viability (reversal): stronger effect = higher value
# [4] = yeast transport mutant growth inhibition pilot in 384-well plates, post-Golgi transport modulator project (AID 636); details: absorbance 615 nm, about 18 h, stronger effect = higher value
# [5] = growth suppression of yeast trafficking mutant, preliminary HTS, modulators of trafficking downstream of Golgi apparatus project, 1536-format plate, OD 615 nm (AID 637; in the data active = inhibition above about 30%); details: yeast transport mutant growth, absorbance 615 nm, 18 h; stronger effect = higher value
# [6] = H69AR cells + 2 uM doxorubicin, measured here: viability with 2 uM doxorubicin, stronger effect = lower value
# [7] = H69AR cells, compound alone cytotoxicity
Structure (SMILES),viability [1],viability [2],differential viability (reversal) ([3]; H69AR cells + 2 uM doxorubicin),"viability [3, 6] [%]","viability [3, 7] [%]",inhibition [4],inhibition [5]
COc1cc(NC(=O)Cc2ccccc2OC)cc(OC)c1,96.9% (inactive),95.7% (inactive),3.67% (inactive),92,95.7,0.27% (inactive),-6.67% (inactive)
CCOC(=O)C1C(=O)NC(SCC(=O)Nc2nccs2)=C(C#N)C1c1ccccc1OCC (stereo unspecified),76.2% (inactive),71.3% (inactive),-1.05% (inactive),72.3,71.3,-1.45% (inactive),7.78% (inactive)
c1ccc(OCc2nc3ccccc3[nH]2)cc1,85.4% (inactive),92.2% (inactive),1.59% (inactive),90.6,92.2,-3.6% (inactive),-4.13% (inactive)
COc1cc(CN2CCC(C(=O)NC3CCCC3)CC2)ccc1O,109% (inactive),94.7% (inactive),9.49% (inactive),85.2,94.7,-4% (inactive),0.79% (inactive)
COC(=O)c1[nH]c(C)c(/C(O)=C2\C(=O)C(=O)N(CCCN3CCOCC3)C2c2ccccn2)c1C (stereo unspecified),109% (inactive),104% (inactive),7.94% (inactive),96.1,104,-0.53% (inactive),-4.6% (inactive)
Oc1cccc2ccc(Nc3ccccn3)nc12,2.4% (active),1.99% (active),0.495% (inactive),1.5,1.99,-4.16% (inactive),2.22% (inactive)
Cc1ccc(NC(=O)c2ccccc2F)nc1,68.1% (inactive),90.9% (inactive),-6.37% (inactive),97.2,90.9,-4.93% (inactive),1.11% (inactive)
COc1cc(OC)cc(-c2nc(N)n[nH]2)c1,97.8% (inactive),103% (inactive),5.86% (inactive),97.3,103,-6.4% (inactive),2.06% (inactive)
O=c1oc(-c2ccco2)nc2ccccc12,92.6% (inactive),91% (inactive),4.72% (inactive),86.2,91,-0.78% (inactive),-2.22% (inactive)
CCCSC1=C(C#N)C(c2ccccc2OCC)CC(=O)N1 (stereo unspecified),79% (inactive),90.1% (inactive),-3.18% (inactive),93.3,90.1,-2.5% (inactive),3.33% (inactive)
Cc1[nH]nc2c1C1(CCN(C(=O)c3ccccc3)CC1)C(C#N)=C(N)O2,104% (inactive),98.7% (inactive),3.04% (inactive),95.7,98.7,0.52% (inactive),6.83% (inactive)
S=c1[nH]nc(COc2ccccc2)n1C1CCCCC1,89.5% (inactive),81.6% (inactive),22.4% (inactive),59.2,81.6,-0.39% (inactive),6.35% (inactive)
CN(C)S(=O)(=O)c1cccc(C(=O)Nc2cccnc2)c1,83.9% (inactive),89.5% (inactive),7.48% (inactive),82,89.5,-4.93% (inactive),1.43% (inactive)
CCN(C(=O)c1c(-c2ccccc2)noc1C)c1ccccc1,100% (inactive),93.8% (inactive),9.52% (inactive),84.3,93.8,-1.18% (inactive),14.9% (inactive)
Cc1ccc(CCSCC(=O)O)cn1,109% (inactive),101% (inactive),2.9% (inactive),98.3,101,-2.4% (inactive),0.16% (inactive)
CC(=O)Nc1cccc(NC(=O)CSc2nnnn2C(C)C)c1,97.5% (inactive),99.2% (inactive),14.7% (inactive),84.5,99.2,-8.03% (inactive),4.13% (inactive)
O=C(NCc1ccco1)c1noc2c1CCCCC2,96.4% (inactive),78.4% (inactive),5.79% (inactive),72.6,78.4,-3.64% (inactive),-0.95% (inactive)
O=C(CCNC(=O)c1ccc(Br)o1)NC1CCCC1,87% (inactive),95.1% (inactive),16.9% (inactive),78.2,95.1,-4.4% (inactive),4.29% (inactive)
O=C(Cc1c[nH]c2ccccc12)N1CCc2ccccc21,88.9% (inactive),80.7% (inactive),13.1% (inactive),67.5,80.7,-2.99% (inactive),-2.86% (inactive)

Structure (SMILES),viability [1],viability [2],differential viability (reversal) ([3]; H69AR cells + 2 uM doxorubicin),"viability [3, 6] [%]","viability [3, 7] [%]",inhibition [4],inhibition [5]
COc1cccc(C(=O)Nc2cc(NC(=O)c3ccco3)ccc2OC)c1,69.1% (inactive),80.6% (inactive),2.75% (inactive),77.8,80.6,-3.64% (inactive),-2.22% (inactive)
COC(=O)c1c(NC(=O)C2CC=CCC2C(=O)O)sc(C(N)=O)c1C (stereo unspecified),75.4% (inactive),98.2% (inactive),4.23% (inactive),94,98.2,-7.76% (inactive),-6.03% (inactive)
Cc1ccc(OCc2nnc(SCC(=O)N3CCOCC3)n2C)cc1,102% (inactive),106% (inactive),17.4% (inactive),88.5,106,-0.93% (inactive),-6.35% (inactive)
N#Cc1nc(-c2ccccc2Cl)oc1N1CCOCC1,84.2% (inactive),86.8% (inactive),3.5% (inactive),83.3,86.8,-3.47% (inactive),14.1% (inactive)
Cc1c(C(=O)NCc2ccccn2)oc2ccccc12,99.6% (inactive),106% (inactive),25.7% (inactive),80.5,106,-0.92% (inactive),17.9% (inactive)
CCOC(=O)CSc1nnc(CNC(=O)c2ccc(OC)c(OC)c2)n1C,107% (inactive),95.7% (inactive),-2.17% (inactive),97.8,95.7,-1.82% (inactive),-2.54% (inactive)
N=c1ncn(CC(O)CN2CCOCC2)c2nc(N3CCOCC3)[nH]c12 (stereo unspecified),92.6% (inactive),98.6% (inactive),12.4% (inactive),86.2,98.6,0.4% (inactive),-1.9% (inactive)
O=C1CCCc2nc(N3CCCCC3)sc21,88.9% (inactive),82.8% (inactive),-6.74% (inactive),89.6,82.8,-0.27% (inactive),-0.95% (inactive)
CCCn1nc(CC(=O)O)c2ccccc2c1=O,98.2% (inactive),103% (inactive),8.11% (inactive),94.7,103,-6.27% (inactive),-3.02% (inactive)
CCCCCCn1c(CN2CCN(Cc3ccccc3)CC2)nc2c1c(=O)n(C)c(=O)n2C,86.6% (inactive),70.9% (inactive),38.8% (inactive),32.1,70.9,-5.48% (inactive),4.55% (inactive)
CCOc1ccc(OCc2cccc(C(=O)N3CCOCC3)c2)cc1,83.9% (inactive),94.5% (inactive),0.305% (inactive),94.2,94.5,-5.87% (inactive),2.7% (inactive)
Cc1ccc(S(=O)(=O)Cn2nnnc2C(C(C)C)N2CCN(C(=O)c3ccco3)CC2)cc1 (stereo unspecified),94.8% (inactive),91.3% (inactive),8.2% (inactive),83.1,91.3,-4% (inactive),-4.29% (inactive)
N=c1sc2ccccc2n1-c1ccccc1,102% (inactive),89% (inactive),6.59% (inactive),82.4,89,-3.12% (inactive),3.33% (inactive)
COc1ccc(OC)c(CNC(=O)CCN2C(=O)COc3ccccc32)c1,90.1% (inactive),91.8% (inactive),3.34% (inactive),88.5,91.8,-1.32% (inactive),-2.06% (inactive)
CCOCCCNC(=O)C1CCN(S(=O)(=O)c2c(C)noc2/C=C\c2ccc(OC)cc2)CC1,99.5% (inactive),101% (inactive),-0.205% (inactive),101,101,4.13% (inactive),-3.65% (inactive)
CCOC(=O)Cc1nnc(NC(=O)CSc2nnc3c4ccccc4n(C(C)C)c3n2)s1,83.9% (inactive),75.6% (inactive),0.7% (inactive),74.9,75.6,-0.91% (inactive),-1.43% (inactive)
N#Cc1nc(COc2ccccc2)oc1NCCN1CCOCC1,108% (inactive),107% (inactive),11.7% (inactive),95,107,-4.68% (inactive),10.5% (inactive)
Cc1ccccc1C(=O)N1CCC(C(=O)Nc2ccc(S(=O)(=O)N3CCCC3)cc2)CC1,97.1% (inactive),78.8% (inactive),-3.87% (inactive),82.7,78.8,-4.55% (inactive),-3.49% (inactive)
COc1ccccc1CC(=O)NCc1ccc2c(c1)OCO2,106% (inactive),93.5% (inactive),9.18% (inactive),84.3,93.5,-7.2% (inactive),6.19% (inactive)
